In PubChem BioAssay AID2655 (Broad Institute, 2010):

System: human platelets, SFLLRN-induced actin polymerization, FITC-phalloidin flow
Test: inhibition of SFLLRN-induced platelet actin polymerization, late-stage follow-up, selectivity assay for platelet granule secretion inhibitor project, cell-based, FITC-phalloidin flow cytometry, human platelets (AID 2655)
Details: at 10 µM; active compounds read high
In short: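 Test system – Gel-filtered platelets · Reagent – 5 µM SFLLRN or none · Compound – 10 µM single dose, 0.3% DMSO · Schedule – 20 min compound, 15 min SFLLRN, 37 °C · Signal – FITC-phalloidin flow cytometry in fixed, permeabilized platelets · Control set – 0.3% DMSO vehicle samples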

| Structure (SMILES) | inhibition [%] |
| --- | --- |
| CCCC(=O)Nc1cccc(NC(=O)c2ccccc2Br)c1 | 80.4 |
| O=C(Nc1cccc(NC(=O)c2ccccc2Cl)c1)c1ccco1 | 71.4 |
